Only some compounds are listed: those with a hit (about 8.7% of all), similar ones and a draw of the others.
Cav32 inh = inhibitors of human Cav3.2 T-type calcium channel; 100,000 compounds, 4% hits; O95180; Cav3.2-expressing cells, Fluo-4 calcium fluorescence FDSS; active compounds read low; B-score at 10 µM;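 active = single-dose well whose peak fluorescence ratio is a statistical outlier from its plate by either plate-standardised score or position-corrected B-score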
Ecoli WT expand = blocks growth of wild type E. coli BW25113. OD600 absorbance. growth inhibition, % at 100 µM. 98,000 compounds, 0.15% hits;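 active = growth inhibition above about 50% at one test dose, limit read from the data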;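 note: growth measured after 20 h incubation at 37 °C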
PostGolgi yeast = growth inhibition of a yeast mutant, post-Golgi transport screen; post-Golgi transport phenotypic cell assay; inhibition, % at 10 µM; 98,000 compounds, 0.9% hits; AID 739;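 note: yeast cells grown in 1536-well plates; yeast grown about 18 h at 30C before absorbance read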
PTK2B oligo ant = Pyk2 (human) oligomerization antagonism | 99,000 compounds, 0.83% hits | Q14289 | AID 1347419 | z-score (the deposit names both 25 µM and 10 µM) | Q293 cells, Pyk2 FERM NanoBiT luminescence; active compounds read low;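 active = Z-score of -3 or lower, scaled per plate to the spread of control and sample wells; inactive = z-score above -3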;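 note: negative z-score means lost luminescence so less FERM oligomerization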
Ecoli tolC = E. coli tolC mutant growth inhibition | 65,000 compounds, 2.2% hits | AID 573 | growth inhibition, % at 10 µM (by protocol) | E. coli BW25113 tolC mutant growth, OD615;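 active = growth inhibition at or above a cutoff equal to the mean over every tested compound plus 3 SD, cut at about 60% in these data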;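 note: growth measured after 20 h incubation at 37 °C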
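Test system – E. coli BW25113 ΔtolC::kan, tolC deletion mutant strain · Detection – OD at 615 nm · Buffer or medium – LB with kanamycin 50 µg/mL · Times – 20 h compound exposure of bacteria at 37 °C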
PostGolgi ctrl = yeast control strain growth, post-Golgi counter-screen. efflux-deficient yeast background strain, growth absorbance A615, 16 h. inhibition, % at 10 µM. 98,000 compounds, 5% hits
Starred values were filed as active, the others as inactive. Cut-off read from the data, not from the text of the source, unless noted: active = inhibition above about 30%; inactive = the rest.

CCCCNC(=O)C1CC(=O)N(c2ccc(OC)cc2)C1c1ccc(OC)cc1 (configuration not stated) was read as Cav32 inh 0.134, Ecoli WT expand 2.0, PostGolgi yeast 0.0, PTK2B oligo ant 0.35 and PostGolgi ctrl 6.4.
`C=CCNC(=O)c1ccccc1NC(=O)c1ccc(Cl)c(S(=O)(=O)Nc2ccccc2)c1` gave Cav32 inh -1.97, Ecoli WT expand -10.0, PostGolgi yeast 4.3, PTK2B oligo ant -3.83* and PostGolgi ctrl 9.1.
Cc1ccc2c(CC(=O)NCc3ccco3)coc2c1C was read as Cav32 inh -9.36*, Ecoli WT expand 1.0, PostGolgi yeast 5.4, PTK2B oligo ant 0.24, Ecoli tolC 14.3 and PostGolgi ctrl 4.5.
CCn1c(Cc2ccccc2)nnc1SCC(=O)Nc1nc(C)c(C)s1 was read as Cav32 inh -0.114, Ecoli WT expand -1.0, PostGolgi yeast 2.4, PTK2B oligo ant -0.3, Ecoli tolC -9.3 and PostGolgi ctrl 1.4.
For CN=C(Nc1cccc(OC)c1)SC1CC(=O)N(c2ccc(C(=O)O)cc2)C1=O (configuration not stated) the results were PTK2B oligo ant 1.17.
For CC(C)c1ccc(C2CC(=O)c3cnc(N4CCc5ccccc5C4)nc3C2)cc1 (configuration not stated) the results were Cav32 inh -1.23, Ecoli WT expand -15.0, PostGolgi yeast -4.8, PTK2B oligo ant 0.61 and PostGolgi ctrl 11.3.
CCOC(=O)c1sc(NC(=O)Nc2ccc(Cl)cc2)nc1C was read as Cav32 inh 0.112, Ecoli WT expand -9.0, PostGolgi yeast -6.8, PTK2B oligo ant -2.2 and PostGolgi ctrl 3.0.
COCCn1cnc2c1c(=O)n(CC(=O)c1ccc3c(c1)OCCO3)c(=O)n2Cc1ccccc1 was read as Ecoli tolC -4.3.
For CCOC(=O)N1CCN(C(=O)COc2ccc(S(=O)(=O)Nc3ccc(OCC)cc3)cc2)CC1 the results were Cav32 inh -0.0377, Ecoli WT expand 0.0, PostGolgi yeast 15.1, PTK2B oligo ant 0.71, Ecoli tolC 67.9* and PostGolgi ctrl 5.0.
`O=C([C@H](Cc1ccccc1)NS(=O)(=O)c1ccc(Cl)cc1)N1CC[C@@]2(O)CCCC[C@H]2C1` gave Cav32 inh -3.34*, Ecoli WT expand 9.0, PostGolgi yeast -2.4, PTK2B oligo ant -1.41 and PostGolgi ctrl 2.6.
For COC(=O)c1ccc(=O)n(Cc2ccc3c(c2)OCO3)c1 the results were Cav32 inh -0.841, Ecoli WT expand 8.0, PostGolgi yeast 0.3, PTK2B oligo ant 0.19, Ecoli tolC 10.7 and PostGolgi ctrl 11.3.
O=C(COc1ccc2ccccc2c1)Nc1cccc2cccnc12 was read as Cav32 inh -1.35, Ecoli WT expand -5.0, PostGolgi yeast -0.6, PTK2B oligo ant 0.82 and PostGolgi ctrl 13.6.
`COc1ccc(S(=O)(=O)Nc2c(C)ccc3nsnc23)cc1OC` gave Cav32 inh -0.00227, Ecoli WT expand 8.0, PostGolgi yeast -11.4, PTK2B oligo ant 0.73, Ecoli tolC -0.5 and PostGolgi ctrl 4.2.
For O=C(Nc1ccc(Cl)cc1)N1CCCC1 the results were Cav32 inh 0.526, Ecoli WT expand 15.0, PostGolgi yeast -8.3, PTK2B oligo ant 0.17, Ecoli tolC -13.5 and PostGolgi ctrl -1.4.
`Cc1cc(NCCCn2ccnc2)n2ncc(-c3ccccc3)c2n1` gave Ecoli WT expand 11.0, PostGolgi yeast 18.6, PTK2B oligo ant -0.1, Ecoli tolC 23.4 and PostGolgi ctrl 38.1*.
`OC(COc1ccc2ccccc2c1)CN1CCN(c2ccc(F)cc2)CC1` (configuration not stated) gave Cav32 inh -0.567, Ecoli WT expand -2.0, PostGolgi yeast 0.7, Ecoli tolC 1.9 and PostGolgi ctrl 19.8.
For O=C(NCCSCc1ccco1)Nc1ccc(Cl)cc1 the results were Ecoli WT expand 21.0, PostGolgi yeast 0.5, PTK2B oligo ant 1.77, Ecoli tolC 21.4 and PostGolgi ctrl 12.9.
`COc1cccc(-c2nc(CS(=O)(=O)CC(=O)NCCCN3CCc4ccccc4C3)c(C)o2)c1` gave Cav32 inh -5.75*, Ecoli WT expand 3.0, PostGolgi yeast -7.9, PTK2B oligo ant 0.12, Ecoli tolC 8.9 and PostGolgi ctrl -2.1.

Source: PubChem BioAssay (several laboratories)
